# Source: PubChem
# This is one part of a sample in which hits are shown more often than they occur.
# TLR9-MyD88 inh = blocks human TLR9 binding to MyD88; Q9NR96+Q99836; CHO BLA complementation TLR9-MyD88, CCF4 FRET ratio; inhibition, % at 4.98 µM; hit rate 0.21% among 340,000; AID 504734;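 active = inhibition above the mean over all tested compounds plus 3 SD, cut at about 21% in these data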;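 also: 0% = DMSO only wells and 100% = clavulanate BLA inhibitor control wells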
# Target sequence (Q99836 whole entry, looked up): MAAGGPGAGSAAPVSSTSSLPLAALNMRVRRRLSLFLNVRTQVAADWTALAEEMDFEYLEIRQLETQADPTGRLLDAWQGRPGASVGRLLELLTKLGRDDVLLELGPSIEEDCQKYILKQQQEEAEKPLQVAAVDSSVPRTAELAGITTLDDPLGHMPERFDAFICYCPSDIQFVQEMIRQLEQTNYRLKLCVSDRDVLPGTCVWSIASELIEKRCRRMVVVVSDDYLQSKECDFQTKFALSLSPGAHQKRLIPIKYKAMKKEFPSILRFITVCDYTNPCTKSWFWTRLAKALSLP
# Target sequence (Q9NR96 whole entry, looked up): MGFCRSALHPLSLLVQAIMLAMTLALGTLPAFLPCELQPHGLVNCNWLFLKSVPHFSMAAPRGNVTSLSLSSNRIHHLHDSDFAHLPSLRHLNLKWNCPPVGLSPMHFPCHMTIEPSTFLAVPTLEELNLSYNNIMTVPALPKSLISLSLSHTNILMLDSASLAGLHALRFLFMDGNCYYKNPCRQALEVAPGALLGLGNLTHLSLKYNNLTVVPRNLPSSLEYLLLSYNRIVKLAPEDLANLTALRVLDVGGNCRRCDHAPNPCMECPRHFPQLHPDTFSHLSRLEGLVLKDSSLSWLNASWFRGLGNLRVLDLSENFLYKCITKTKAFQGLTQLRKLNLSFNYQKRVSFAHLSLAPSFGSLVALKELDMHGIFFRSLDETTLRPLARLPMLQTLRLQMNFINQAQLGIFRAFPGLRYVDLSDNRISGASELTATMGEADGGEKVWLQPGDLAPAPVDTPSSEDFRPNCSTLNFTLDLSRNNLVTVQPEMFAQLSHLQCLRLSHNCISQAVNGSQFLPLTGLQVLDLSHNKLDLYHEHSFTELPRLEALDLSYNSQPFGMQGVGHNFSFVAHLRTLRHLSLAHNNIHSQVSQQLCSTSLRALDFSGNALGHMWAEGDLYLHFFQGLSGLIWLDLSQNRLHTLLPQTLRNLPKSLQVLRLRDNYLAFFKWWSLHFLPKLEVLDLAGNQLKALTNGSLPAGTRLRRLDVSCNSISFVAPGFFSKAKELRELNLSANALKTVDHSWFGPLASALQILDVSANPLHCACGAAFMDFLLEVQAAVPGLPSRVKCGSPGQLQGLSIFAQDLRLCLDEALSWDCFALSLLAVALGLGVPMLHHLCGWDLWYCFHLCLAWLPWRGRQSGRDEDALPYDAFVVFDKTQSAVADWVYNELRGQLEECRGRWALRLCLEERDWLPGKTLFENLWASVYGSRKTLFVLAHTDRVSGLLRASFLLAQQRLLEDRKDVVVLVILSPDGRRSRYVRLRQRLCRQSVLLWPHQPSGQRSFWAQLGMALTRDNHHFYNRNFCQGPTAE
# CHOP inhibitor = blocks CHOP induction under ER stress | CHO-K1 CHOP-promoter luciferase, tunicamycin-induced, 15-18 h | inhibition, % at 10 µM | hit rate 3.8% among 220,000 | AID 2732;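 active = compounds that reduced the stress-induced luciferase reporter signal by more than about 70% of percent inhibition, limit read from the data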;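 also: 0% = tunicamycin plus vehicle and 100% = wells without tunicamycin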
# TLR4 MyD88 comp = TLR4-MyD88 interaction inhibition in cells; O00206+Q99836; HeLa CL3-4 TLR4/MyD88 BLA complementation, FRET ratio; inhibition, % at 8.4 µM; hit rate 0.18% among 200,000; in the data active = inhibition above about 25%;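 also: 0% = vehicle and 100% = reference inhibitor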
# NOD2 RIPK2 PPI = blocks binding of human NOD2 to RIPK2; O43353; CHO BLA complementation NOD2-RIPK2, CCF4 ratio; inhibition, % at 4.98 µM; hit rate 0.38% among 360,000; AID 624267; in the data active = inhibition above about 21%;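 also: 0% = vehicle only and 100% = reference blocker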
# UPR XBP1 act = adaptive UPR (XBP1) activation; hit rate 0.33% among 330,000; CHO-XBP1 luciferase reporter, IRE1-XBP1 UPR activation, luminescence; percent of tunicamycin response, DMSO as zero; activation, % at 20 µM;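 active = versus positive control, 20 µM dose yields 30% or more activation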;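 also: 100% = tunicamycin at 10 µg/mL and 0% = DMSO only wells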
#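 Test system: CHO-XBP1 luciferase reporter cells | Buffer or medium: Serum-containing F12 medium, 10% FBS | Schedule: 6 h compound exposure at 37 °C, 5% CO2 | Detection: Steady-Glo luciferase glow luminescence, 10 min after reagent addition | Read-out basis: Activation, % of tunicamycin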
# CHOP UPR activ = apoptotic UPR (CHOP) activation; CHO-CHOP luciferase reporter, luminescence; percent of tunicamycin response over DMSO baseline; activation, % at 10 µM; hit rate 0.34% among 330,000; AID 449763;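 active = at 10 µM dose, activation of 40% or more, normalized to positive control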;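 also: 100% = tunicamycin at 10 µg/mL and 0% = DMSO alone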
#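 Test system: CHO-CHOP cells, stable luciferase reporter of PERK-eIF2a-CHOP signalling | Quantity: 500 CHO-CHOP cells per well | Buffer or medium: F12 plus 10% serum | Compound dosing: 10 µM single point, 0.5% DMSO | Schedule: 6 h compound treatment, 37 °C | Signal: Luciferase luminescence | Control set: Tunicamycin high control, DMSO low control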
# Numbers without * were called inactive; . = not tested or not shown.
SMILES,TLR9-MyD88 inh,CHOP inhibitor,TLR4 MyD88 comp,NOD2 RIPK2 PPI,UPR XBP1 act,CHOP UPR activ
COc1cccc(C(=O)c2sc(NC(C)C)nc2N)c1,-2.9,91.3*,11.5,-10.7,-3.7,-2.7
COc1cccc(CNC(=O)[C@@H]2CCCN2C(=O)[C@@H]2CCCN2C(=O)OC(C)(C)C)c1,.,.,.,6.0,.,.
N/C(=N\c1nc2ccccc2o1)NC(=O)c1ccccc1,-2.6,85.1*,-8.8,0.1,0.1,4.9
O=C(Nc1ccc(Cl)cn1)c1ccc(COCC(F)(F)C(F)F)o1,3.0,95.8*,1.6,-3.1,3.2,0.3
CCOc1ccccc1N/C=C/C(=O)C(C)(C)C,-22.8,74.0*,0.3,3.1,-0.2,0.0
CCN1C(=O)/C(=C2/Sc3ccc(OC)cc3N2C)SC1=Nc1ccc(C(C)=O)cc1,.,.,1.3,.,.,.
C=CCn1c(SCC(=O)NCCCC)nc2scc(-c3ccco3)c2c1=O,2.9,93.4*,-6.6,-1.0,-0.5,-0.7
O=C(c1cnn2c(C(F)(F)F)cc(-c3ccccc3)nc12)N1CCCCC1c1cccnc1 (stereo not drawn),-1.4,31.5,-11.7,2.1,2.8,1.4
Cn1c2c(c(=O)n(C)c1=O)C(C(F)(F)F)(C(F)(F)F)N=C(c1ccc(Cl)cc1)N2,-1.9,76.9*,5.2,10.3,7.5,15.1
Cc1cc(C)cc(-n2ccnc2SCC(=O)Nc2ccc3c(c2)OCCO3)c1,8.7,83.6*,-10.8,-3.0,-1.4,-1.8
Cc1cccc(NC(=O)c2cc(-c3cc(C)ccc3O)n[nH]2)c1,5.5,.,.,4.9,6.1,5.6
Cc1c(NC2=CC(=O)CC(C)(C)C2)ccc([N+](=O)[O-])c1C,-2.1,85.0*,-9.9,2.8,-1.4,-0.9
CNc1nc2cc([N+](=O)[O-])c([N+](=O)[O-])cc2nc1NC,-3.2,75.4*,-0.1,-14.6,.,.
Cc1cc(C)c(S(=O)(=O)c2ccccc2C)c(OCC(C)(C)C)n1,4.9,75.1*,-3.0,-6.0,-3.2,2.2
Cc1ccccc1Nc1ncnc2c1cnn2-c1ccccc1,7.6,72.5*,6.0,-3.6,4.3,4.9
CC(C)CCOc1ccc(/C=C2\CCn3c2nc2cc(C(=O)O)ccc2c3=O)cc1,-5.8,89.6*,-10.4,-13.8,.,.
Cn1c(=O)cc(OCCCC(=O)NCCC2=CCCCC2)c2ccccc21,-20.0,9.7,2.6,-2.5,1.8,-1.0
CCN(CCNC(=O)CC1Oc2ccccc2NC1=O)c1ccccc1 (stereo not drawn),-4.8,14.1,8.7,6.3,-2.2,-2.2
O=C(Nc1ccc(-c2nc3ccccc3o2)c(O)c1)c1cc(-n2cnnc2)ccc1Cl,-4.8,92.2*,-7.0,1.5,12.8,6.7
CCOC(=O)c1[nH]c(Cc2[nH]c(C(=O)OCC)c(C)c2CCC(=O)OC)c(CCC(=O)OC)c1C,-1.2,84.8*,-3.7,-0.3,-0.6,-1.1
CCOC(=O)c1c(NC(=O)CN2C(=O)C(=O)N(CC(C)C)C2=O)sc(C)c1CC,4.3,.,.,-6.1,-0.9,-0.3
COc1cc(-c2nnc(COc3ccc(Cl)cc3C)o2)cc(OC)c1OC,3.0,71.6*,-0.2,-5.1,-2.8,-3.9
COc1ccccc1Cc1c(C2CCCCC2)nc2ccc(Br)cn12,.,.,.,1.8,.,.
Cc1ccc(C)c(N(C(=O)Cn2nnc3ccccc32)C(C(=O)NC(C)(C)C)c2ccsc2)c1 (stereo not drawn),-1.2,70.6*,-7.6,1.3,7.3,0.3
CCCn1c(CN(C)Cc2ccccc2)nc2c1c(=O)n(C)c(=O)n2C,-13.3,25.4,-1.7,3.6,1.4,-0.1
SMILES,TLR9-MyD88 inh,CHOP inhibitor,TLR4 MyD88 comp,NOD2 RIPK2 PPI,UPR XBP1 act,CHOP UPR activ
O=C(NCc1nnc(SCc2ccccc2)n1-c1ccccc1)C12CC3CC(CC(C3)C1)C2,-4.4,45.4,6.1,0.9,-2.6,2.3
CC(C)(C)c1ccc(S(=O)(=O)/N=C2\C=C(NS(=O)(=O)c3ccccc3)C(=O)c3ccccc32)cc1,11.4,.,.,2.1,-0.5,0.7
CNC(=O)c1cc(NC(=O)N(CCC#N)CCN(C(=O)NC(Cc2ccccc2)C(=O)NC(CC(C)C)C(=O)NC)c2ccccc2)ccc1OC (stereo not drawn),3.6,.,.,-2.4,.,.
Clc1cccc(OCc2nc(-c3ccncc3)no2)c1,-4.4,-10.4,-8.3,5.4,7.0,2.3
Cc1ccccc1OCC(=O)N/N=C/c1cc2ccccc2nc1Cl,-7.8,31.6,6.4,-14.7,2.4,-0.2
O=C(Nc1cccc(-n2cnnn2)c1)c1ccoc1COc1ccc(Cl)cc1,-4.5,.,.,0.8,-0.4,0.6
Cc1cc(C)n(-c2nnc(NC(C)(C)C)nn2)n1,-5.2,-16.5,-6.8,-6.0,-4.3,3.2
Cc1ccc2c(c1)sc1nc(=O)n(-c3ccc(Cl)cc3)c(=O)n12,4.5,79.5*,-12.4,-2.3,8.5,3.4
NNC(=O)CN1CCN(c2ncc(C(F)(F)F)cc2Cl)CC1,6.2,-4.3,7.2,-14.3,1.1,0.3
CC1(C(=O)NCc2ccccc2)Cc2c(-c3ccc4c(c3)OCO4)ccnc2O1 (stereo not drawn),.,.,.,11.4,.,.
C/C(=N\O)C(=O)OC1CC(C)CCC1C(C)C (stereo not drawn),8.5,88.1*,-3.8,13.7,1.4,-2.8
COc1c(Br)cc(/C=N/n2c(-c3ccccc3)n[nH]c2=S)c(O)c1Br,7.6,.,.,-4.6,-2.5,0.9
COc1ccc(C(C)C)cc1S(=O)(=O)n1ccnc1C,-8.6,37.9,-10.8,-10.4,-0.1,-0.4
Cc1oc2c(O)c(O)ccc2c(=O)c1-c1ccccc1,-3.9,25.4,.,-0.3,-2.6,-1.1
COC(=O)CSc1nc(NC(C)(C)C)nc(N(C)C)n1,7.5,-6.7,13.7,1.5,2.5,2.3
Cc1ccccc1-c1noc(-c2ccccc2F)n1,2.8,77.8*,0.1,-6.8,4.2,1.0
CC(/C=N/n1c(-c2cc(C)[nH]n2)n[nH]c1=S)=C\c1ccco1,-3.6,-14.4,.,9.2,-2.2,1.5
Cn1c(CNC(=O)c2ccc(Cl)cc2)nnc1SCC(=O)Nc1sc2c(c1C#N)CCCC2,8.2,91.0*,3.5,-2.7,0.1,1.3
COc1ncnc2c1ncn2CCCN(CCCc1ccccc1)CCCn1cnc2c(OC)ncnc21,7.7,.,.,-13.8,.,.
COc1cccc(C(C(=O)NC2CCCC2)N2CCN(c3cc(C)nc4ccccc34)CC2)c1OC (stereo not drawn),.,.,.,10.8,.,.
COc1cccc(CN(C)C(=O)CSCC(=O)Nc2cccc(C)c2)c1OC,-7.5,.,.,-6.1,-1.8,-0.8
CCOc1ccc(C(=O)Nc2nc(C)c(C(=O)OC)s2)cc1,.,-40.2,.,-2.2,2.2,4.3
Cn1ncc(C#N)c1/N=C/N(Cc1ccccc1)Cc1ccccc1,1.4,89.2*,-20.8,1.2,-2.5,-1.1
